The test system of assay [1] is Cricetinae gen. sp. The assay is described as follows: The compound was evaluated for the antifertility activity in hamster at 12.5 ug administered subcutaneously. In kind it is functional, Cricetulus griseus. The method, boiled down:
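Hamsters were dosed subcutaneously, daily, in groups of ten. The minimum effective dose was the lowest dose per hamster per day giving no pregnancies (no implants) in the group. Potency was derived by comparing each compound's minimum effective dose with that of natural PGF2α.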

In another assay the test system is Gerbillinae. In words: The compound was evaluated for the gerbil colon contraction in vitro on colon strips.
The subject of assay [2] is Cricetinae gen. sp. The assay is described as follows: The compound was evaluated for the hamster uterine contraction in vitro on uterine strips.

Turning to `CCCCC[C@@H](O)/C(F)=C\[C@@H]1[C@@H](C/C=C\CCCC(=O)OC)[C@@H](O)C[C@H]1O`, the relative potency (PGF2α = 1) in the assay with Cricetinae gen. sp. [1] was greater than 1; in the assay on Gerbillinae, 0.15; in the assay with Cricetinae gen. sp. [2] it was 0.36.

Turning to `CCCCC[C@H](O)/C(F)=C/[C@@H]1[C@@H](C/C=C\CCCC(=O)OC)[C@@H](O)C[C@H]1O`, the relative potency (PGF2α = 1) with Cricetinae gen. sp. [1] is less than 0.5; with Gerbillinae, 0.023; in the assay with Cricetinae gen. sp. [2], 0.263.

For the compound `CCCCC[C@@H](O)/C(F)=C/[C@@H]1[C@@H](C/C=C\CCCC(=O)OC)[C@@H](O)C[C@H]1O`, the relative potency (PGF2α = 1) came to 0.5 in the assay on Cricetinae gen. sp. [1], 0.0034 with Gerbillinae and 0.025 in the assay with Cricetinae gen. sp. [2].

With `CCCCC[C@H](O)/C(F)=C\[C@@H]1[C@@H](C/C=C\CCCC(=O)OC)[C@@H](O)C[C@H]1O`, the relative potency (PGF2α = 1) with Cricetinae gen. sp. [1] is less than 0.1; in the assay with Gerbillinae it was 0.002; with Cricetinae gen. sp. [2], 0.0002.

For the compound `CCCCC[C@H](O)/C=C/[C@@]1(F)[C@H](O)C[C@H](O)[C@@H]1C/C=C\CCCC(=O)OC`, the relative potency (PGF2α = 1) came out at 12.5 with Cricetinae gen. sp. [1], 0.001 in the assay with Gerbillinae and 0.28 with Cricetinae gen. sp. [2].

Take `CCCCC[C@@H](O)/C=C/[C@@]1(F)[C@H](O)C[C@H](O)[C@@H]1C/C=C\CCCC(=O)OC`: the values for the relative potency (PGF2α = 1) in the assay on Cricetinae gen. sp. [1], in the assay on Gerbillinae and in the assay on Cricetinae gen. sp. [2] were 1, 0.011 and 0.022, respectively.

Values taken from ChEMBL document CHEMBL1121536, “C(14)-fluorinated prostaglandins: synthesis and biological evaluation of the methyl esters of (+)-14-fluoro-, (+)-15-epi-14-fluoro-, (+)-13(E)-14-fluror-, and (+)-13(E)-15-epi-14-fluoroprostaglandin F2 alpha” (1980).
